Columns and labels:
[1] = Solubility in water; format: physicochemical; settings: buffer
[2] = Solubility in organic solvents; format: physicochemical
LN-229 [3] = assay: Cytotoxicity against human LN229 cells assessed as cell viability at 10 ug/ml incubated for 72 hrs by Guava ViaCount reagent based flow cytometry; format: functional; settings: LN-229, 72 h, read-out: Activity
In short: (§1)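 Cells kept as semi-confluent monolayers in DMEM with 10% FBS, 50 U/ml penicillin and […], at 37 °C under 5% CO₂. Seeded at 2 × 10⁴ cells per well in 24-well plates. Compounds were made up as 10 mg/ml DMSO stocks, diluted into medium to a final 1 or 10 μg/ml, and left on the cells for 72 h.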

LN-229 [4] = assay: Cytotoxicity against human LN229 cells assessed as cell viability at 1 ug/ml incubated for 72 hrs by Guava ViaCount reagent based flow cytometry; format: functional; settings: LN-229, 72 h, read-out: Activity; in short: as §1

Compound | solubility [1] | solubility [2] | viability at 10 µg/mL (LN-229 [3]) [%] | viability at 1 µg/mL (LN-229 [4]) [%]
CN1C(=O)C(=CNc2ccccc2)C(=O)N(C)C1=O | Insoluble | Insoluble | 96.1 | 95
CN1C(=O)/C(=C/Nc2cccc3ccccc23)C(=O)NC1=S | – | – | 78.3 | 90
O=C1NC(=S)NC(=O)C1=CNc1ccc2cc3ccccc3cc2c1 | – | – | 11 | 83.3
O=C1NC(=O)C(=CNc2cccc3c2C(=O)c2ccccc2C3=O)C(=O)N1 | – | – | 22.1 | 31.9
O=C1NC(=S)NC(=O)C1=CNc1ccc(-c2ccccc2)cc1 | – | – | 13.8 | 95.3
CN1C(=O)/C(=C/Nc2ccc3ccccc3c2)C(=O)NC1=S | – | – | 84.5 | 94.6
CN1C(=O)NC(=O)/C(=C\Nc2ccc3ccccc3c2)C1=O | – | – | 56 | 90
CN1C(=O)NC(=O)/C(=C/Nc2ccccc2)C1=O | Insoluble | Insoluble | 95 | 94.9
CN1C(=O)C(=CNc2ccc3c(c2)C(=O)c2ccccc2C3=O)C(=O)N(C)C1=O | – | – | 68.3 | 92.4
CN1C(=O)NC(=O)/C(=C\Nc2cccc3ccccc23)C1=O | – | – | 94.5 | 89
O=C1NC(=S)NC(=O)C1=CNc1ccc2ccccc2c1 | – | – | 94.4 | 96.5
O=C1NC(=S)NC(=O)C1=CNc1cccc2c1C(=O)c1ccccc1C2=O | – | – | 48.6 | 65
CN1C(=O)NC(=O)/C(=C\Nc2ccc(-c3ccccc3)cc2)C1=O | – | – | 93.5 | 96.9
CN1C(=O)/C(=C\Nc2ccccc2)C(=O)NC1=S | Insoluble | Insoluble | 94.3 | 94.3
CN1C(=O)/C(=C/Nc2ccc3c(c2)C(=O)c2ccccc2C3=O)C(=O)NC1=S | – | – | 17.2 | 80.8
O=C1NC(=O)N(c2ccc([N+](=O)[O-])cc2)C(=O)/C1=C/Nc1cccc2c1C(=O)c1ccccc1C2=O | – | – | 10.4 | 75.8
O=C1NC(=O)N(c2ccccc2)C(=O)/C1=C/Nc1cccc2c1C(=O)c1ccccc1C2=O | – | – | 29.2 | 66.3
O=C1NC(=O)N(c2ccccc2)C(=O)/C1=C/Nc1ccc2c(c1)C(=O)c1ccccc1C2=O | – | – | 76.5 | 87.6
O=C1NC(=O)C(=CNc2ccc3c(c2)C(=O)c2ccccc2C3=O)C(=O)N1 | – | – | 17.2 | 82.9

Compound | solubility [1] | solubility [2] | viability at 10 µg/mL (LN-229 [3]) [%] | viability at 1 µg/mL (LN-229 [4]) [%]
CN1C(=O)NC(=O)/C(=C\Nc2ccc3cc4ccccc4cc3c2)C1=O | – | – | 9.4 | 60.3
CN1C(=O)/C(=C/Nc2ccc(-c3ccccc3)cc2)C(=O)NC1=S | – | – | 89.6 | 97
CN1C(=O)C(=CNc2ccc3cc4ccccc4cc3c2)C(=O)N(C)C1=O | – | – | 60.8 | 88.1
CN1C(=O)/C(=C/Nc2ccc3cc4ccccc4cc3c2)C(=O)NC1=S | – | – | 3.7 | 75
CN1C(=O)NC(=O)/C(=C\Nc2ccc3c(c2)C(=O)c2ccccc2C3=O)C1=O | – | – | 28.9 | 89.7
CN1C(=O)C(=CNc2ccc(-c3ccccc3)cc2)C(=O)N(C)C1=O | – | – | 94.6 | 94.8
CN1C(=O)C(=CNc2cccc3c2C(=O)c2ccccc2C3=O)C(=O)N(C)C1=O | – | – | 86.3 | 94.7
O=C1NC(=O)N(c2ccc([N+](=O)[O-])cc2)C(=O)/C1=C/Nc1ccc2c(c1)C(=O)c1ccccc1C2=O | – | – | 61.8 | 88.2
O=C1NC(=O)C(=CNc2ccccc2)C(=O)N1 | Insoluble | Insoluble | 96.1 | 96.2
O=C1NC(=O)C(=CNc2cccc3ccccc23)C(=O)N1 | – | – | 95.1 | 93.2
O=C1NC(=O)C(=CNc2ccc3ccccc3c2)C(=O)N1 | – | – | 82.4 | 92.4
CN1C(=O)C(=CNc2ccc3ccccc3c2)C(=O)N(C)C1=O | – | – | 86.6 | 90.5
O=C1NC(=S)NC(=O)C1=CNc1ccc2c(c1)C(=O)c1ccccc1C2=O | – | – | 12.3 | 87.4
CN1C(=O)/C(=C/Nc2cccc3c2C(=O)c2ccccc2C3=O)C(=O)NC1=S | Insoluble | Insoluble | – | –
O=C1NC(=O)C(=CNc2ccc(-c3ccccc3)cc2)C(=O)N1 | – | – | 85.5 | 92.6
CN1C(=O)C(=CNc2cccc3ccccc23)C(=O)N(C)C1=O | – | – | 95.4 | 94.5
O=C1NC(=S)NC(=O)C1=CNc1ccccc1 | Insoluble | Insoluble | 95.3 | 96.5
CN1C(=O)NC(=O)/C(=C\Nc2cccc3c2C(=O)c2ccccc2C3=O)C1=O | – | – | 35.3 | 84.8

— ChEMBL document CHEMBL4043206, “Anticancer potential of aminomethylidene-diazinanes I. Synthesis of arylaminomethylidene of diazinetriones and its cytotoxic effects tested in glioblastoma cells” (Bioorg Med Chem, 2017)
